What was measured:
[1] = target: T1, Non-receptor tyrosine-protein kinase TNK1 (Homo sapiens) (UniProt Q13470); test: Competitive binding affinity to TNK1 (unknown origin) at 10 uM in presence of ATP relative to control
T1 sequence (whole entry): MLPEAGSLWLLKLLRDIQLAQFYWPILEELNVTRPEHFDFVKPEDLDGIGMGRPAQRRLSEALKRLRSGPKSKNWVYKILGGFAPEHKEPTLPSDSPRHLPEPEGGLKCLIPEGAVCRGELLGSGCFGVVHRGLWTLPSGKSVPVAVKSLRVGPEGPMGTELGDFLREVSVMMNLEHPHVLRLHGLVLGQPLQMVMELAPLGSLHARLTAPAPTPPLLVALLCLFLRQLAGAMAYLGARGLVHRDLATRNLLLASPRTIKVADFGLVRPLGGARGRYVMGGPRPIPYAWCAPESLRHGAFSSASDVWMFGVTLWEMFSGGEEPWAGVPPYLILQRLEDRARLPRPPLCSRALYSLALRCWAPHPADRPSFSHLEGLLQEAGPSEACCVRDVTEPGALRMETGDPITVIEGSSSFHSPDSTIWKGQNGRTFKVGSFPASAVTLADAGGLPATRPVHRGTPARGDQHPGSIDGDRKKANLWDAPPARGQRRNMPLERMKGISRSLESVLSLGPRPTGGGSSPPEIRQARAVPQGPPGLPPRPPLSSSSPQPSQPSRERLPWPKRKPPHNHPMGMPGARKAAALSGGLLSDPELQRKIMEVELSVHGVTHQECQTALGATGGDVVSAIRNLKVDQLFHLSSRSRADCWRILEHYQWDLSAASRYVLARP

[2] = target: Serine/threonine-protein kinase tousled-like 2 (Homo sapiens) (UniProt Q86UE8); test: Competitive binding affinity to TLK2 (unknown origin) at 10 uM in presence of ATP relative to control
Serine/threonine-protein kinase tousled-like 2 (Homo sapiens), sequence (Q86UE8 whole entry, looked up): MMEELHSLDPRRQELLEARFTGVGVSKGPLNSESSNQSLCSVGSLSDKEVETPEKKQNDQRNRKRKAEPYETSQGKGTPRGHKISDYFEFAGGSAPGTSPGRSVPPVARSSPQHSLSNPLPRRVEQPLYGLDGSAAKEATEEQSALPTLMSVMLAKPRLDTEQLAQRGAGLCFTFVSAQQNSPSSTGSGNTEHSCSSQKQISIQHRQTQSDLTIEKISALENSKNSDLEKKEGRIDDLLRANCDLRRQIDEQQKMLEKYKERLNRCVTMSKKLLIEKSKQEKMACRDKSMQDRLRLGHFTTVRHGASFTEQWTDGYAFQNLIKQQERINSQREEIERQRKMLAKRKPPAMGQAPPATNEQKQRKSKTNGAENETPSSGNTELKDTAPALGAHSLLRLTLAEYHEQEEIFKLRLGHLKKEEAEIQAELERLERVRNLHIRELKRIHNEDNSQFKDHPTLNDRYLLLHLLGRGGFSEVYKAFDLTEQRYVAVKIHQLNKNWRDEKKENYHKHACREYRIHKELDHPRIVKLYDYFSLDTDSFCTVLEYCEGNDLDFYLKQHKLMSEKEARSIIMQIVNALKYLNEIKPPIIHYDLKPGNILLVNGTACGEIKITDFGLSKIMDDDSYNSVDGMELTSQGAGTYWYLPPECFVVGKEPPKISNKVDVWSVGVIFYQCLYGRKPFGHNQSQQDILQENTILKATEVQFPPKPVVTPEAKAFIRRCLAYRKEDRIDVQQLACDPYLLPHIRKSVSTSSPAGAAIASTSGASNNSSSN

[3] = target: Macrophage colony-stimulating factor 1 receptor (Homo sapiens) (UniProt P07333); test: Competitive binding affinity to CSF1R (unknown origin) at 10 uM in presence of ATP relative to control
Macrophage colony-stimulating factor 1 receptor (Homo sapiens), sequence (P07333 whole entry): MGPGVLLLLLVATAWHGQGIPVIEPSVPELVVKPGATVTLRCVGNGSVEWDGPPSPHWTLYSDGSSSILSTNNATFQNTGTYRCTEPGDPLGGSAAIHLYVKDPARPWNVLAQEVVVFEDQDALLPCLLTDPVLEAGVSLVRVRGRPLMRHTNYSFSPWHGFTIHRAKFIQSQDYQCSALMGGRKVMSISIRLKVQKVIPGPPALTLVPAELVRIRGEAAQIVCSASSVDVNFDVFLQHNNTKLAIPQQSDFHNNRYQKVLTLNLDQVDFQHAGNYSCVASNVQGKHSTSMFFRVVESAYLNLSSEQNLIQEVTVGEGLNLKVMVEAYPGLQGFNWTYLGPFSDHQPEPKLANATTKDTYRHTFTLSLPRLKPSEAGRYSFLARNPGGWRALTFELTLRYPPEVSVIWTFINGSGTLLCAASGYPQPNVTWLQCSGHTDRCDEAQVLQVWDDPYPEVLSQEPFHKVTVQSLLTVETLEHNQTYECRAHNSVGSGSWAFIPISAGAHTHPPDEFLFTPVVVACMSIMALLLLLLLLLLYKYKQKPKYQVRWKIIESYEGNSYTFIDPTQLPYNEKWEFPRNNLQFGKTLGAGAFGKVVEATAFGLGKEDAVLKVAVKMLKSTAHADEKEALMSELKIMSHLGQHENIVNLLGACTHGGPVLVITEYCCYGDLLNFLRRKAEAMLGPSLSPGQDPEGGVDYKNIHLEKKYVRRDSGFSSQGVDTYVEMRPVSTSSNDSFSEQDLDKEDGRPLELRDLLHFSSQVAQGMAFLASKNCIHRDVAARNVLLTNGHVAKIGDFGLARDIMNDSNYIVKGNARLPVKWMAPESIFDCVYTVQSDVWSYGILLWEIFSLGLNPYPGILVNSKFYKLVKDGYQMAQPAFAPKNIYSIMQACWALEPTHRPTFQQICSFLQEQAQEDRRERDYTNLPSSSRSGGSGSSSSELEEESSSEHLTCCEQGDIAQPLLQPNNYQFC
How it was run: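 In vitro ATP-site competition binding assay across a diverse panel of 128 kinases, with each compound tested at a single concentration. Kinase binding is expressed relative to control.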

[4] = target: T2, Serine/threonine-protein kinase D2 (Homo sapiens) (UniProt Q9BZL6); test: Competitive binding affinity to PRKD2 (unknown origin) at 10 uM in presence of ATP relative to control
T2 sequence (whole entry): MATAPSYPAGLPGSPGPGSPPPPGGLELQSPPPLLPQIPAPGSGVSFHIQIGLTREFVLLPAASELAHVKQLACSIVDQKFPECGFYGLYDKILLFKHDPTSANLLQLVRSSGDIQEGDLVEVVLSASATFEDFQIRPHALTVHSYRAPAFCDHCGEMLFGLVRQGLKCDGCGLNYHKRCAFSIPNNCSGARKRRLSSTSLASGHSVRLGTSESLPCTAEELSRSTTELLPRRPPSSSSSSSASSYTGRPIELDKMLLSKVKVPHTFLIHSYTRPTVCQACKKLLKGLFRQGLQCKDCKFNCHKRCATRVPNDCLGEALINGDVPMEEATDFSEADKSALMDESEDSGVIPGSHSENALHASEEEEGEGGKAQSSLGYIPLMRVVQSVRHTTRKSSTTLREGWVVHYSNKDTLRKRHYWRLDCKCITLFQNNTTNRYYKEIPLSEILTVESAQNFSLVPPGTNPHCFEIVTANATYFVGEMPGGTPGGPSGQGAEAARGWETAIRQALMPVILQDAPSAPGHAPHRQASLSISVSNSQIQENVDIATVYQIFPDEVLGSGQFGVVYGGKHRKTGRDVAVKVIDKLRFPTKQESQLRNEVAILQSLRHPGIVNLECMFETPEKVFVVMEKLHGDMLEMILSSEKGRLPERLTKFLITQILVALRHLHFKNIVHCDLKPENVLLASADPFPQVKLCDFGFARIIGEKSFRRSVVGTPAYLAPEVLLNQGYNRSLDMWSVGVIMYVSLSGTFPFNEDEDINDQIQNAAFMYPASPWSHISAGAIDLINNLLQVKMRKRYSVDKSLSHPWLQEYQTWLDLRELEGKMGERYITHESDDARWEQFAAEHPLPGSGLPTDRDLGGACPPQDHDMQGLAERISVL

[5] = target: Myosin light chain kinase, smooth muscle (Homo sapiens) (UniProt Q15746); test: Competitive binding affinity to MLCK (unknown origin) at 10 uM in presence of ATP relative to control
Myosin light chain kinase, smooth muscle (Homo sapiens), sequence (Q15746 whole entry): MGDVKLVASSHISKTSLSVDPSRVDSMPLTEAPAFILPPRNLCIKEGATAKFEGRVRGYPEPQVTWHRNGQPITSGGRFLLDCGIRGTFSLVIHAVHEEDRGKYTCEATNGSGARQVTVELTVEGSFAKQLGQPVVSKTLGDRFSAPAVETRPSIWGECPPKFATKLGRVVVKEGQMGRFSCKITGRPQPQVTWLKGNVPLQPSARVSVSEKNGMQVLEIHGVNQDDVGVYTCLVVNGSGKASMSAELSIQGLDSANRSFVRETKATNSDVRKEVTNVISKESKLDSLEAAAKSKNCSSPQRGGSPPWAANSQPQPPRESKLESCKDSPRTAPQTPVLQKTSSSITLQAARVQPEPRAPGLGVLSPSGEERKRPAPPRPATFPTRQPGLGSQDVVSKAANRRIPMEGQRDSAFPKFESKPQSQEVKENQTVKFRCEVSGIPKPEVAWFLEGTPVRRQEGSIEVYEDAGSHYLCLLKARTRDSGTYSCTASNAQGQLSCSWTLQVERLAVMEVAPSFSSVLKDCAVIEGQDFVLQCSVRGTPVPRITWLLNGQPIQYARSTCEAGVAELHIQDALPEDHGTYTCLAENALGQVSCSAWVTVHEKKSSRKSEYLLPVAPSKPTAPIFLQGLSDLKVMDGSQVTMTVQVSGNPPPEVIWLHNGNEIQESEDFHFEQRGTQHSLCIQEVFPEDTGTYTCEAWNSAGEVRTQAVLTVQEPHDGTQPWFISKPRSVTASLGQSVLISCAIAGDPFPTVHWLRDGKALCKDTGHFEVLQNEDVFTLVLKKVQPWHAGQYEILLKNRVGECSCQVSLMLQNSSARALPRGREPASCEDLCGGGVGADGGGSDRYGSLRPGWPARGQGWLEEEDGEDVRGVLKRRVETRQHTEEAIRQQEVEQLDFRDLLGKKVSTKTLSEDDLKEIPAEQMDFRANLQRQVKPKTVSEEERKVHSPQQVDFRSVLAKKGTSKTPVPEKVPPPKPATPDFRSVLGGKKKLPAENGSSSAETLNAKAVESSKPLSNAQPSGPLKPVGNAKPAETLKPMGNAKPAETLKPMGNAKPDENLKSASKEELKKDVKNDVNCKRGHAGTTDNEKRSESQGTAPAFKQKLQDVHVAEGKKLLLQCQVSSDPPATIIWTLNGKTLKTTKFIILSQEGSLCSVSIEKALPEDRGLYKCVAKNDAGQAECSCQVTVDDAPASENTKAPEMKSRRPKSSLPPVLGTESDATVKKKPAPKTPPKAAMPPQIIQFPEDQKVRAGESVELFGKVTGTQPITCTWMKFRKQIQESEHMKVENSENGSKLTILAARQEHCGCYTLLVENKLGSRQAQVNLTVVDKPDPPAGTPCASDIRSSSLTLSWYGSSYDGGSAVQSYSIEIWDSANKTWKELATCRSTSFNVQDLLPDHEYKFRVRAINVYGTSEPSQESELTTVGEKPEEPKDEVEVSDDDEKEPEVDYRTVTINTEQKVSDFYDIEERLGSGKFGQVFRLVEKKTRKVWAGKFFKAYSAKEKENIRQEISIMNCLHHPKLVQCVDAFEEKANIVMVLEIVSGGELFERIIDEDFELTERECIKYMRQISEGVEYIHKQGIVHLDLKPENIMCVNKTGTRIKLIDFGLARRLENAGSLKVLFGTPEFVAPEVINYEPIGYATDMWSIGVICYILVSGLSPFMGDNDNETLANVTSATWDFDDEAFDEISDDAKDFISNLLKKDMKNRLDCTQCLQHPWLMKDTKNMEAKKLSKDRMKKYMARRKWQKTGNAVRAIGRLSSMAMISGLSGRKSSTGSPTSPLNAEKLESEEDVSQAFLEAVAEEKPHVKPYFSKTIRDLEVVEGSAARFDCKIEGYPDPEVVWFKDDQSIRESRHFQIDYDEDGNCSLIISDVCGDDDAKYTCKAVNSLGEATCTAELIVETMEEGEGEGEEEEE

[6] = target: Serine/threonine-protein kinase PLK1 (Homo sapiens) (UniProt P53350); test: Competitive binding affinity to PLK1 (unknown origin) at 10 uM in presence of ATP relative to control
Serine/threonine-protein kinase PLK1 (Homo sapiens), sequence (P53350 whole entry): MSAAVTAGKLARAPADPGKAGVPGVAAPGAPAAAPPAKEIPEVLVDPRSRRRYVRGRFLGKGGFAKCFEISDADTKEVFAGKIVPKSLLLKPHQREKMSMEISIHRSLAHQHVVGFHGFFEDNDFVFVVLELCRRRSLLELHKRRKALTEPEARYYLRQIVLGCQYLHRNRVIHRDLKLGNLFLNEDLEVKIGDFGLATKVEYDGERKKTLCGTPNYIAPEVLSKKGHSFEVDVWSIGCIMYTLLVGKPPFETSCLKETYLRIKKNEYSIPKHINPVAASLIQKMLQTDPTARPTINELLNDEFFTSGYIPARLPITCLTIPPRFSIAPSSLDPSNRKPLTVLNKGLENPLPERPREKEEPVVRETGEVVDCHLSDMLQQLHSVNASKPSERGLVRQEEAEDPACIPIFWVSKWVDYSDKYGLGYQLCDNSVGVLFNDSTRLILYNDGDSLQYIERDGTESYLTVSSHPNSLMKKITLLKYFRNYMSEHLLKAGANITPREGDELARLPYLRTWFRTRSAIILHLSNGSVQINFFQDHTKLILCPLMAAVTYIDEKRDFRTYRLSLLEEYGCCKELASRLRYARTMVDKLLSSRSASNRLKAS

[7] = target: T3, Serine/threonine-protein kinase 3 (Homo sapiens) (UniProt Q13188); test: Competitive binding affinity to STK3 (unknown origin) at 10 uM in presence of ATP relative to control
T3 sequence (whole entry): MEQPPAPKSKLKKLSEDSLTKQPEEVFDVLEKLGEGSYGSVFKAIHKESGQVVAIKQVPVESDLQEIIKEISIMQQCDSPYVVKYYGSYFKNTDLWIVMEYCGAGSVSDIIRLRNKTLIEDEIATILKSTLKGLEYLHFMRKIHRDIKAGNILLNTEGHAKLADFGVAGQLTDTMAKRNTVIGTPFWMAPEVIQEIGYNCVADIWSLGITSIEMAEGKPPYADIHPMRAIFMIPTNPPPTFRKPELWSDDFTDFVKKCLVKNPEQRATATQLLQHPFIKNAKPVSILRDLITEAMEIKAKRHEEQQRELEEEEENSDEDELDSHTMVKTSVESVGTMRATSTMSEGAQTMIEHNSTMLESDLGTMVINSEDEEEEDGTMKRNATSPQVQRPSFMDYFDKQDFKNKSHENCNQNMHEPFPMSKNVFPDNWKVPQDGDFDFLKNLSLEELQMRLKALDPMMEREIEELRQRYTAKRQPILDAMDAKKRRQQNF

Row | Compound | inhibition [1] | inhibition [2] | inhibition [3] | inhibition [4] | inhibition [5] | inhibition [6] | inhibition [7]
1 | N[C@H]1CC[C@H](Nc2nccc(-n3nnc4ccccc43)n2)CC1 | – | – | – | – | – | – | 96%
2 | O=C([C@H]1CC[C@H](Nc2nccc(-n3nnc4ccccc43)n2)CC1)N1CCOCC1 | – | – | – | – | – | – | 86%
3 | O[C@H]1CC[C@H](Nc2nccc(-n3nnc4ccccc43)n2)CC1 | < 50% | < 50% | < 50% | 98% | 88% | < 50% | –

Continued, values first:

Row | inhibition [1] | inhibition [2] | inhibition [3] | inhibition [4] | inhibition [5] | inhibition [6] | inhibition [7] | Compound
4 | < 50% | < 50% | 74% | 91% | < 50% | < 50% | – | O[C@H]1CC[C@H](Nc2nccc(-n3ncc4ccccc43)n2)CC1
5 | < 50% | < 50% | < 50% | 88% | 65% | < 50% | – | O[C@H]1CC[C@H](Nc2nccc(-n3ccc4ccccc43)n2)CC1
6 | 81% | 96% | 97% | – | – | < 50% | 94% | O[C@H]1CC[C@H](Nc2nccc(-c3n[nH]c4ccccc34)n2)CC1
